GPR7 antag: human neuropeptides B/W receptor 1 antagonism; AID 1861; P48145; inhibition, % at 4.4 µM; GPR7-expressing cells, fluorescence antagonist assay; actives 1.1% (n = 290,000); in the data active means inhibition above about 16%, passing the limit was not always enough;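 further: cells stimulated with the agonist NPW; 0% = agonist with vehicle and 100% = vehicle without agonist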
CHO parental Ca: counter-screen for OX1R antagonists: effect in parental CHO cells | parental CHO-K1, ATP-induced calcium, Fluo-8 fluorescence | actives 0.63% (n = 330,000) | inhibition, % at 5.6 µM;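 active means inhibition above that plate's mean sample inhibition plus 3 SD, cut at about 26% in these data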;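 further: 0% = ATP-challenged DMSO wells and 100% = DMSO wells without ATP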
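Assay system: parental CHO cells; Read-out basis: percent inhibition of ATP-evoked calcium rise, normalized to controls; Benchmarks: ATP and no-ATP DMSO wells; Compound dosing: single nominal dose of 5.6 µM per compound; Signal: Fluo-8 calcium dye fluorescence; Also added: ATP as calcium-mobilizing challenge; Repeats: singlicate.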
MPTP block: blocks calcium-induced mitochondrial swelling; isolated mouse mitochondria, Ca2+ swelling absorbance, 30 min; inhibition, % at 10 µM; actives 1.4% (n = 360,000); AID 602449;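 active means inhibition of 50% or more, scaled per plate between neutral and stimulator controls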;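 further: 0% = DMSO wells given calcium and 100% = 1 mM EGTA wells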
OX1R antag-1: blocks the human orexin 1 receptor. O43613. OX1R-expressing cells, FRET antagonist read-out. inhibition, % at 6.6 µM. actives 1.8% (n = 330,000); in the data active means inhibition mostly above about 38%, no sharp cut-off; inactive means mostly below about 40%;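 further: 0% = agonist challenge alone and 100% = reference antagonist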
Target sequence (O43613 whole entry, looked up): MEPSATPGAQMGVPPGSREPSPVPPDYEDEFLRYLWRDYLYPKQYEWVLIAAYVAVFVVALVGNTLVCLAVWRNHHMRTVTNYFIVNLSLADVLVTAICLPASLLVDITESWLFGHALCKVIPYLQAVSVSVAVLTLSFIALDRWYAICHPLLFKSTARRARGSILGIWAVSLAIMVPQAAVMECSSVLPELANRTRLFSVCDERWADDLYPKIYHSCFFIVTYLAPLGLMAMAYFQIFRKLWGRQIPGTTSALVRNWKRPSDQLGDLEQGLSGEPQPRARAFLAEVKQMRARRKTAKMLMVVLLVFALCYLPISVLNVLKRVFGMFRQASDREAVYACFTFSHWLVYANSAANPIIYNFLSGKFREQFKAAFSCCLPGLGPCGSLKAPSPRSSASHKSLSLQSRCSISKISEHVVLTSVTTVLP
OX1R antag-2: blocks the human orexin 1 receptor; inhibition, % at 5 µM; actives 0.43% (n = 330,000); O43613; CHO/OX1R cells, Fluo-8 calcium fluorescence, orexin A;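 active means inhibition above its plate's threshold, mean inhibition of all tested compounds on the plate plus 3 SD, cut at about 37% in these data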;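 further: 0% = orexin A challenge wells and 100% = SB-334867-A antagonist wells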
Rh123 counter: membrane potential counter-screen of mitochondrial pore inhibitors | actives 78% (n = 5,000) | inhibition, % at 10 µM | isolated mitochondria, Rhodamine 123 fluorescence | AID 624504 | shares compounds with MPTP block; in the data active means inhibition above about 22%;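 further: 0% = DMSO vehicle and 100% = positive control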
MPTP swell DR: MPTP inhibition, dose response swelling confirmation. shares compounds with MPTP block. isolated mitochondria swelling, absorbance. IC50, µM. actives 58% (n = 780). AID 651561; in the data active means IC50 below about 20 µM
MPTP counter DR: active in counter-screen for permeability transition pore inhibitors | shares compounds with MPTP block | isolated mitochondria counterscreen, fluorescence read-out | IC50, µM | actives 49% (n = 780) | AID 651564; in the data active means IC50 below about 80 µM
Active calls of the source: *; i = inactive; . = not tested or not shown. Shown are actives, neighbours in structure and some others; about 3.8% of the full set was active somewhere.

SMILES	GPR7 antag	CHO parental Ca	MPTP block	OX1R antag-1	OX1R antag-2	Rh123 counter	others
S=C(NNC(=S)Nc1ccccc1)Nc1ccccc1	-7	-3	7	2	-21	.
O=C(Nc1cc2c3c(c1)CC(=O)N3CCC2)c1ccccc1Br	.	-21	-1	27	-13	.
CCOc1ccc(S(=O)(=O)N2CCCCC2)cc1NC(=O)CC1OC(=O)c2ccccc21 (configuration not stated)	.	-22	-1	5	-35	.
FC(F)(F)c1nc(SCc2ccc(Cl)cc2Cl)n[nH]1	-3	-15	63*	27	-4	90*
COc1ccc(-c2ccc3c(c2)S(=O)(=O)c2cccc(C(=O)NCCOc4ccccc4Cl)c2C3=O)cc1OC	.	-21	0	4	10	.
CCOC(=O)N1CCc2c(sc3nc(SC(C)C)n(N)c(=O)c23)C1	-7	-20	62*	11	-28	25*
Cc1c(C(c2ccccc2)c2c(C)n(C)n(-c3ccccc3)c2=O)c(=O)n(-c2ccccc2)n1C	-3	-8	0	0	-17	.
CCCCOc1ccc(CSCCN=C(N)N)cc1	-3	.	72*	.	.	6	MPTP swell DR=4.3*;MPTP counter DR=24*
CCn1c2c(c(=N)c3c1CCC3)CCC2	-11	0	1	2	-18	.
Cc1cc(S(=O)(=O)N2CCCOC2CNC(=O)C(=O)NCc2ccco2)ccc1F (configuration not stated)	2	-10	0	29	-16	.
Cc1ccc(Oc2ccc(C(=O)NCc3ccncc3)cc2)cc1	2	.	88*	.	.	75*
COc1ccc(CC(=O)N2CCN(c3ccccc3)CC2)cc1	-16	-2	0	-6	-17	.
CCN(CC)c1ccc(N=Cc2ccc(N(CC)CC)cc2O)cc1	-2	-20	77*	21	-35	-8
O=C(Nc1ccc(Cl)c(S(=O)(=O)N2CCOCC2)c1)C1CCCC1	.	-17	0	3	-13	.
O=C(CN1C(=O)S/C(=C\c2ccccc2)C1=O)NNC(=O)c1ccccc1O	-7	10	-4	42	9	.
COc1ccc(C2(C)NC(=O)N(CC(=O)Nc3c(C)n(C)n(-c4ccccc4)c3=O)C2=O)cc1 (configuration not stated)	.	0	-2	8	-1	.
Cc1ccc(S(=O)(=O)N2CCN(c3ncnc4sccc34)CC2)cc1C	.	.	90*	.	.	94*
COc1cc2c(cc1OC)C(c1ccc(Br)cc1)NC(=O)C2 (configuration not stated)	4	.	0	.	.	.
CCN1CCN(S(=O)(=O)c2cc(OCC(=O)NC3CCCCC3)c(C)cc2Cl)CC1	10	-3	2	6	-19	.
O=C(Nc1ccccc1Cl)NC1CCCCCCC1	-18	.	-1	.	.	.
C#CCOCCOCCOCCNc1nc(N2CCN(C(=O)[C@H](CCCCN)n3cc(CN)nn3)CC2)nc(N2CCN(C(=O)[C@H](CCCCN)n3cc([C@@H](N)[C@H](C)CC)nn3)CC2)n1	.	1	88*	0	1	-14	MPTP swell DR=6.4*;MPTP counter DR=65*
CCCc1cnc(Nc2nc(C(N)Cc3ccc(OC)cc3)cs2)nc1 (configuration not stated)	.	.	4	.	.	.
Cc1ccc(S(=O)(=O)Nc2cc(Cl)ccc2-n2cncn2)cc1	.	-13	1	-1	-8	.
CC(C)C[C@@H](CN)NC(=O)c1nc[nH]c1C(=O)N[C@@H](CC(C)C)C(=O)CNC[C@H](C)NC(=O)c1nc[nH]c1C(=O)N[C@@H](C)C(=O)O	.	.	0	.	.	.
OC(CNCCc1ccc(C(F)(F)F)cc1)COc1cccc2ccccc12 (configuration not stated)	-3	25	1	8	2	.
SMILES	GPR7 antag	CHO parental Ca	MPTP block	OX1R antag-1	OX1R antag-2	Rh123 counter	others
CCN(CC)S(=O)(=O)c1cc([N+](=O)[O-])ccc1NNC(=O)Nc1ccc(Cl)c(Cl)c1	-6	38*	102*	63	25	76*
CCN(Cc1ccccc1)S(=O)(=O)c1ccc(C(=O)N(CCCN(C)C)c2nc3cc4c(cc3s2)OCCO4)cc1	.	-13	59*	6	-28	-14
O=C(O)COc1ccccc1/C=C1\SC(=S)N(NC(=O)c2ccccc2O)C1=O	.	-14	-2	28	-4	.
CCCCn1c(NC(=O)CC)c(C#N)c2nc3ccccc3nc21	-1	-19	0	10	-28	.
O=C(NCC1CCCO1)c1ccc2c(=O)n(CC3CCCO3)c(SCC(=O)N3CCCC3)nc2c1 (configuration not stated)	-6	-19	2	18	-21	.
CC(=O)n1cc([C@H]2C=C(C(=O)Nc3ccccc3)O[C@@H](OCc3ccc(CO)cc3)C2)c2ccccc21	1	-1	-1	13	-3	.
O=C(Cn1nnc(-c2cc(C(F)(F)F)cc(C(F)(F)F)c2)n1)NNC(=S)Nc1ccc(Cl)cc1	-4	-12	84*	4	-15	61*
O=C(/C=C/c1ccc([N+](=O)[O-])cc1)N1CCN(Cc2ccccc2)CC1	27	4	0	37	-6	.
CC1CCN(S(=O)(=O)c2nnc(NC(=O)c3cccc(Cl)c3)s2)CC1	9	4	83*	19	-11	79*
COC(=O)c1ccc(NC(=S)NCCc2cccc(C)c2)cc1	7	11	88*	3	-5	91*
Cc1cc(C(=O)CN2C(=O)NC(C)(c3ccc(F)c(F)c3)C2=O)c(C)n1C1CC1 (configuration not stated)	.	.	0	.	.	.
Cc1ccc([N+](=O)[O-])cc1NC(=O)CN(C(=O)c1ccc(Cl)cc1)C1CCCCC1	12	-23	14	23	-27	.
O=C(CCSc1nc2ccccc2s1)N/N=C/c1c(O)ccc2ccccc12	-1	6	77*	61*	9	63*
Cc1cc(C)cc(Oc2nc(C(F)(F)F)nc3ccccc23)c1	-9	-21	80*	29	-8	-4	MPTP swell DR=>100;MPTP counter DR=78*
O=c1cc(CSc2nnnn2-c2ccccc2)nc(Nc2ccc(F)cc2)[nH]1	19	-6	56*	16	20	84*
Cc1cc(C)cc(-n2cccc2/C=C2/C(=N)N3C(=NC2=O)SN=C3S(C)(=O)=O)c1	-1	-1	63*	51*	-5	50*
O=C(CSc1cccc[n+]1[O-])Nc1ccc2c(c1)OCO2	8	9	0	15	7	.
c1ccc(CNc2ncnc3scc(-c4cccs4)c23)nc1	-4	44*	72*	28	14	57*
COC(=O)c1c(NC(=O)Cc2ccccc2)sc2c1CC(C)(C)NC2(C)C	4	-10	74*	17	-21	-3	MPTP swell DR=i;MPTP counter DR=>80
Clc1ccc(-c2ccc(/C=N/Nc3cc(N4CCOCC4)nc(N4CCOCC4)n3)o2)cc1	-7	-43	1	27	-30	.
COc1ccc(CNC(=O)Nc2ccc([N+](=O)[O-])cc2)cc1	.	-12	99*	20	-17	82*
Cc1c(C(=O)Nc2ccc(Cl)cc2)c2ccccn2c1CCc1ccncc1	7	-21	85*	25	-49	90*
O=C(Nc1ccccc1)Nc1cc([N+](=O)[O-])ccc1F	5	-5	63*	16	-1	91*
